What was measured:
Type in all cases: functional
CCRF-CEM = assay: Growth inhibition of human CCRF-CEM cells incubated for 48 hrs by sulforhodamine B assay
Summary of the method: (§1)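 NCI-60 five-dose screen at 0.01, 0.1, 1, 10 and 100 µM, 48 h incubation, sulforhodamine B end point. GI50 (50% decrease in net growth), TGI (total growth inhibition) and LC50 (net 50% loss of initial cells) taken from log concentration versus % growth inhibition curves.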

MOLT-4 = assay: Growth inhibition of human MOLT4 cells incubated for 48 hrs by sulforhodamine B assay; details: MOLT-4, 48 h; summary of the method: as §1
RPMI-8226 = assay: Growth inhibition of human RPMI8226 cells incubated for 48 hrs by sulforhodamine B assay; details: RPMI-8226, 48 h
Summary of the method: (§2)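 NCI 60 human tumour cell line panel, five-dose study at 0.01, 0.1, 1, 10 and 100 µM, 48 h incubation. Sulforhodamine B protein-binding dye end point. GI50 (50% decrease in net cell growth), TGI (total growth inhibition) and LC50 (net 50% loss of initial cells) read from log concentration versus % growth inhibition curves.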

SR = assay: Growth inhibition of human SR cells incubated for 48 hrs by sulforhodamine B assay; summary of the method: as §2
HOP-62 = assay: Growth inhibition of human HOP62 cells incubated for 48 hrs by sulforhodamine B assay; details: HOP-62, 48 h; summary of the method: as §1
NCI-H226 = assay: Growth inhibition of human NCI-H226 cells incubated for 48 hrs by sulforhodamine B assay; details: NCI-H226, 48 h; summary of the method: as §1
NCI-H23 = assay: Growth inhibition of human NCI-H23 cells incubated for 48 hrs by sulforhodamine B assay; details: NCI-H23, 48 h; summary of the method: as §1
NCI-H460 = assay: Growth inhibition of human NCI-H460 cells incubated for 48 hrs by sulforhodamine B assay; details: NCI-H460, 48 h; summary of the method: as §1
HT-29 = assay: Growth inhibition of human HT-29 cells incubated for 48 hrs by sulforhodamine B assay; details: HT-29, 48 h; summary of the method: as §1
SW-620 = assay: Growth inhibition of human SW620 cells incubated for 48 hrs by sulforhodamine B assay; details: SW-620, 48 h; summary of the method: as §2
SF-268 = assay: Growth inhibition of human SF268 cells incubated for 48 hrs by sulforhodamine B assay; details: SF-268, 48 h; summary of the method: as §2
SNB-75 = assay: Growth inhibition of human SNB75 cells incubated for 48 hrs by sulforhodamine B assay; details: SNB-75, 48 h; summary of the method: as §2
U-251 = assay: Growth inhibition of human U251 cells incubated for 48 hrs by sulforhodamine B assay; details: U-251, 48 h; summary of the method: as §2
LOX IMVI = assay: Growth inhibition of human LOXIMVI cells incubated for 48 hrs by sulforhodamine B assay; summary of the method: as §1
UACC-257 = assay: Growth inhibition of human UACC257 cells incubated for 48 hrs by sulforhodamine B assay; details: UACC-257, 48 h; summary of the method: as §2
UACC-62 = assay: Growth inhibition of human UACC62 cells incubated for 48 hrs by sulforhodamine B assay; details: UACC-62, 48 h; summary of the method: as §2
IGROV-1 = assay: Growth inhibition of human IGROV1 cells incubated for 48 hrs by sulforhodamine B assay; details: IGROV-1, 48 h; summary of the method: as §1
OVCAR-4 = assay: Growth inhibition of human OVCAR4 cells incubated for 48 hrs by sulforhodamine B assay; details: OVCAR-4, 48 h; summary of the method: as §1
OVCAR-5 = assay: Growth inhibition of human OVCAR5 cells incubated for 48 hrs by sulforhodamine B assay; details: OVCAR-5, 48 h; summary of the method: as §1
A498 = assay: Growth inhibition of human A498 cells incubated for 48 hrs by sulforhodamine B assay; details: A498, 48 h; summary of the method: as §1
ACHN = assay: Growth inhibition of human ACHN cells incubated for 48 hrs by sulforhodamine B assay; summary of the method: as §1
CAKI-1 = assay: Growth inhibition of human Caki1 cells incubated for 48 hrs by sulforhodamine B assay; details: CAKI-1, 48 h; summary of the method: as §1
SN12C = assay: Growth inhibition of human SN12C cells incubated for 48 hrs by sulforhodamine B assay; summary of the method: as §2
UO-31 = assay: Growth inhibition of human UO31 cells incubated for 48 hrs by sulforhodamine B assay; details: UO-31, 48 h; summary of the method: as §2
DU-145 = assay: Growth inhibition of human DU145 cells incubated for 48 hrs by sulforhodamine B assay; details: DU-145, 48 h; summary of the method: as §1
MDA-MB-231 = assay: Growth inhibition of human MDA-MB-231 cells incubated for 48 hrs by sulforhodamine B assay; details: MDA-MB-231, 48 h; summary of the method: as §1
HOP-92 = assay: Anticancer activity against human HOP92 cells assessed as cell growth at 10 uM after 48 hrs by sulforhodamine B assay relative to control; details: HOP-92, 48 h, read-out: Activity
Summary of the method: (§3)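 Single-dose NCI-60 panel screen: compound added at 10 µM and the culture incubated 48 h. The end point was read by protein staining with sulforhodamine B. The value is percent growth of treated cells relative to untreated control cells, reported as a mean graph across the panel.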

SF-539 = assay: Anticancer activity against human SF539 cells assessed as cell growth at 10 uM after 48 hrs by sulforhodamine B assay relative to control; details: SF-539, 48 h, read-out: Activity; summary of the method: as §3
SNB-19 = assay: Anticancer activity against human SNB19 cells assessed as cell growth at 10 uM after 48 hrs by sulforhodamine B assay relative to control; details: SNB-19, 48 h, read-out: Activity; summary of the method: as §3
[1] = read-out: LC50 (the source's name)

SMILES: C=C1CC[C@@H]2[C@](C)(COC(C)=O)[C@H](OC(C)=O)CC[C@@]2(C)[C@H]1CC(Nc1ccc(S(=O)(=O)Nc2nccc(C)n2)cc1)C1=CCOC1=O (stereo partly specified)
- GI50 (CCRF-CEM): 0.0073 µM
- TGI (CCRF-CEM): 3.09 µM
- CC50 (CCRF-CEM; [1]): > 100 µM
- GI50 (MOLT-4): 3.22 µM
- TGI (MOLT-4): 17.9 µM
- CC50 (MOLT-4; [1]): > 100 µM
- GI50 (RPMI-8226): 1.95 µM
- TGI (RPMI-8226): 6.84 µM
- CC50 (RPMI-8226; [1]): > 100 µM
- GI50 (SR): 0.75 µM
- TGI (SR): > 100 µM
- CC50 (SR; [1]): > 100 µM
- GI50 (HOP-62): 10.3 µM
- TGI (HOP-62): 22.5 µM
- CC50 (HOP-62; [1]): 49.3 µM
- GI50 (NCI-H226): 2.33 µM
- TGI (NCI-H226): 5.91 µM
- CC50 (NCI-H226; [1]): > 100 µM
- GI50 (NCI-H23): 3.78 µM
- TGI (NCI-H23): 16 µM
- CC50 (NCI-H23; [1]): 50.6 µM
- GI50 (NCI-H460): 4.88 µM
- TGI (NCI-H460): 18.3 µM
- CC50 (NCI-H460; [1]): 53.9 µM
- GI50 (HT-29): 2.02 µM
- TGI (HT-29): 4.24 µM
- CC50 (HT-29; [1]): 8.93 µM
- GI50 (SW-620): 1.6 µM
- TGI (SW-620): 3.68 µM
- CC50 (SW-620; [1]): 8.48 µM
- GI50 (SF-268): 6.19 µM
- TGI (SF-268): 20.9 µM
- CC50 (SF-268; [1]): 54.2 µM
- GI50 (SNB-75): 2.69 µM
- TGI (SNB-75): 14.9 µM
- CC50 (SNB-75; [1]): 38.6 µM
- GI50 (U-251): 3.17 µM
- TGI (U-251): 10.7 µM
- CC50 (U-251; [1]): 33.3 µM
- GI50 (LOX IMVI): 1.53 µM
- TGI (LOX IMVI): 3.24 µM
- CC50 (LOX IMVI; [1]): 6.89 µM
- GI50 (UACC-257): 4.8 µM
- TGI (UACC-257): 16.4 µM
- CC50 (UACC-257; [1]): 42.8 µM
- GI50 (UACC-62): 2.38 µM
- TGI (UACC-62): 7.12 µM
- CC50 (UACC-62; [1]): 30.3 µM
- GI50 (IGROV-1): 3.62 µM
- TGI (IGROV-1): 13.6 µM
- CC50 (IGROV-1; [1]): 45.5 µM
- GI50 (OVCAR-4): 4.37 µM
- LC50 (OVCAR-4): 41.4 µM
- TGI (OVCAR-4): 15.8 µM
- GI50 (OVCAR-5): 3.86 µM
- LC50 (concentration causing net 50% loss of initial cells) (OVCAR-5): 42.2 µM
- TGI (OVCAR-5): 12.8 µM
- GI50 (A498): 14.8 µM
- LC50 (concentration giving net 50% loss of initial cells) (A498): 54.4 µM
- TGI (A498): 28.4 µM
- GI50 (ACHN): 3.64 µM
- TGI (ACHN): 13 µM
- CC50 (ACHN; [1]): 38.4 µM
- GI50 (CAKI-1): 3.56 µM
- TGI (CAKI-1): 12.5 µM
- CC50 (CAKI-1; [1]): 35.5 µM
- GI50 (SN12C): 2.64 µM
- TGI (SN12C): 6.17 µM
- CC50 (SN12C; [1]): 81.2 µM
- GI50 (UO-31): 2.91 µM
- LC50 (concentration giving net 50% loss of initial cells) (UO-31): 33.3 µM
- TGI (UO-31): 10.6 µM
- GI50 (DU-145): 3.36 µM
- TGI (DU-145): 11.8 µM
- CC50 (DU-145; [1]): 34.9 µM
- GI50 (MDA-MB-231): 3.62 µM
- LC50 (concentration giving net 50% loss of initial cells) (MDA-MB-231): 40.5 µM
- TGI (MDA-MB-231): 10.2 µM
- growth at 10 µM (HOP-92): 71.6%
- growth at 10 µM (SF-539): -62.7%
- growth at 10 µM (SNB-19): 53.6%

Source: ChEMBL document CHEMBL4033712, “Synthesis and biological evaluation of new C-12(α/β)-(N-) sulfamoyl-phenylamino-14-deoxy-andrographolide derivatives as potent anti-cancer agents” (Bioorg Med Chem Lett, 2017)
